# Results published in PMC4972181 (Journal of medicinal chemistry, 2015).
# Like-named read-outs stand apart in the source and are kept apart here.
# Key:
# [1] = system: CUG: MBNL nuclear foci in HeLa cells transfected with CUG960; test: Fluorescent microscopy of CUG RNA nuclear foci and MBNL1 localization; type: cell-based, human; settings: for Effect on ribonuclear foci (in words): 50 μM pentamidine or 80 μM compound 13
# [2] = system: INSR minigene exon 11 splicing in HeLa cells without CUG960; test: Control splicing experiment, INSR minigene in the absence of transfected CUG960; type: cell-based, human; settings: 80 μM; untreated range ~70% to ~80 %
# [3] = system: TNNT2 minigene exon 5 splicing in HeLa cells expressing CUG960; test: HeLa cell DM1 splicing assay, TNNT2 minigene co-transfected with CUG960; type: cell-based, human
# [4] = Toxicity observed in treated HSALR mice; type: in vivo, mouse; settings: 10 and 20 mg/kg daily i.p. for 7 d
# [5] = system: INSR minigene exon 11 splicing in HeLa cells expressing CUG960; type: cell-based, human; settings: for INSR mis-splicing rescue (in words): HeLa cells, CUG960 + INSR minigene
# Atp2a1 exon 22 splicing = test: HSALR DM1 mouse model, Atp2a1 splicing in quadriceps muscle; type: in vivo; settings: HSALR mice, wild type 100 ± 0.2 %, HSALR 28 ± 2 %
# Procedure, shortened: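 Homozygous, gender-matched HSALR transgenic mice aged 10–14 wks received the test compound in 5% glucose solution by daily intraperitoneal injection for 7 d. Controls received 5% glucose injections. Mice were killed 1 d after the last dose and quadriceps was taken. RNA was reverse transcribed, PCR-amplified and run on agarose gels read by fluorimager. Inclusion was scored per individual mouse.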
# in vitro = settings: human
# [6] = Flow cytometry cell viability assay with propidium iodide in the DM1 cell model; settings: human, HeLa cells, DM1 cell model (transfected)
smiles,measurement,setting,value
"N=C(N)c1ccc(-c2ccc(-c3ccc(C(=N)N)cc3)o2)cc1 [Compound 13, furamidine]",Effect on ribonuclear foci (in words),[1],significant reduction of ribonuclear foci
same,Reduction of nuclear foci per cell,"[1]; 80 μM, vs transfected controls, n = 121, p < 0.05",89%
same,INSR exon 11 inclusion in the absence of CUG960,[2],81± 4%
same,Concentration by which full TNNT2 mis-splicing reversal was achieved,[3],≤ 80 µM
same,Toxicity in mice (in words),[4],No toxicity was observed over the concentration range tested
same,Toxicity observed in the cell splicing assay (in words),"[5]; HeLa DM1 cell model, qualitative",non-toxic over the range of rescue
same,Atp2a1 exon 22 inclusion,Atp2a1 exon 22 splicing; 10 mg/kg daily i.p. 7 days,64 ± 4%
same,Atp2a1 exon 22 inclusion,Atp2a1 exon 22 splicing; 20 mg/kg daily i.p. 7 days,83 ± 4%
"N=C(N)c1ccc(OCCCCCOc2ccc(C(=N)N)cc2)cc1 [Pentamidine, pentamidine, reference compound]",Effect on ribonuclear foci (in words),[1],significant reduction of ribonuclear foci
same,IC50 at 18 h,in vitro,64 ± 12 µM
"N=C(N)c1ccc(OCCCCCCCOc2ccc(C(=N)N)cc2)cc1 [Heptamidine, heptamidine]",IC50 at 18 h,[6],15 ± 0.46 µM
N=C(N)c1cccc(OCCCCCCCOc2cccc(C(=N)N)c2)c1 [Compound 4],Toxicity observed in the cell splicing assay (in words),[5],very toxic over the range tested
same,INSR mis-splicing rescue (in words),[5],almost complete dose-dependent mis-splicing rescue at 25 μM
N=C(N)c1ccc(OCCCOc2ccccc2)cc1 [Compound 2a],INSR mis-splicing rescue (in words),[5],dose-dependent rescue of mis-splicing through 60 μM
N=C(N)c1ccc(OCCCCc2ccccc2)cc1 [Compound 2b],INSR mis-splicing rescue (in words),[5],little rescue was observed by 20 μM
